DENV2 CPE rescue = inhibitors of DENV2 cytopathic effect, primary screen, cell-based, plate reader, single concentration; DENV2-infected cells, cytopathic effect rescue; CPE inhibition, % at 9.99 µM; hit rate 1.7% among 350,000; AID 651640, 2012; in the data active = CPE inhibition above about 20%, passing the limit was not always enough; inconclusive = no clear call, values can overlap the other calls; tested in BHK-21 cells;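 also: 0% = median of neutral control wells and 100% = median of positive control wells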
PfHsp90 set2 = growth inhibition of PfHsp90-expressing yeast, primary screen, antimalarial PfHsp90 inhibitor project, S. cerevisiae, BacTiter-Glo luminescence, single point, set 2. hit rate 0.32% among 310,000. BacTiter-Glo ATP, 48 h; yeast lacking PDR1 and PDR3 efflux regulators. inhibition, % at 9.4 µM;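 active = every replicate shows inhibition above about 80%, whatever the replicate mean, limit read from the data; inconclusive = mean inhibition reaches the set limit but some replicate falls short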;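 also: 0% = DMSO neutral controls and 100% = 20 µM radicicol positive controls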
S100A4 MyoIIA = inhibitors of S100A4-myosin IIA peptide binding, primary screen, biochemical, fluorescence polarization, TAMRA-MyoIIA peptide. Protein S100-A4 (Homo sapiens), P26447. hit rate 0.14% among 360,000. inhibition, % at 10.7 µM;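 active = mean inhibition of at least 70% across replicates, with every replicate also reaching that level; inconclusive = mean inhibition reaches 70% but some replicates fall short; inactive = mean inhibition below 70%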
Target sequence (P26447 whole entry, looked up): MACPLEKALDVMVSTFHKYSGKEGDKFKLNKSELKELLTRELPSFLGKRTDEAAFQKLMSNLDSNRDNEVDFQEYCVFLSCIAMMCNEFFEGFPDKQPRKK
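System – human S100A4 monomer protein, biochemical binding assay · Buffer or medium – Calcium-containing HEPES buffer, pH 7.2 · Timing – 5 min between mix addition and reading · Also added – TAMRA-labelled myosin IIA heavy-chain peptide probe, 5 nM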
rRNA inh HTS = reduced GFP signal of wild-type E. coli, primary screen, bacterial rRNA inhibitor project, GFP/RFP fluorescence, OD600, single point | GFP signal change (wild-type ribosome), % (test concentration not listed) | AID 720706, 2013 | E. coli WT GFP vs humanized-ribosome RFP mutants, 24 h; stronger effect = lower value; DMSO median 0, no signal -100 | hit rate 1.6% among 350,000;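 active = significant combined selectivity score with lowered wild-type GFP, culture density cut under 30%, mutant RFP and density less affected; inactive = any of these conditions unmet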
Cneo AK release = Cryptococcus neoformans cell lysis inducers, primary screen, AK release luminescence, single concentration; AID 651654, 2012; hit rate 0.2% among 360,000; lysis activity, % at 15 µM; C. neoformans lysis, adenylate kinase release luminescence, 4 h; normalised: neutral wells 0, clomiphene wells 100;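 active = mean lysis activity across replicates of at least 80%, whatever share of replicates individually reach that level; inactive = mean lysis activity below 80%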
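Assay system: C. neoformans cells. Amount: yeast cell density of 5 × 10^6 cells/mL. Technique: AK luminescence. Buffer or medium: YPD. Times: static 4 h at 37 °C with compound, 1 h detection. Dosing: single-point compound dose. Read-out: lysis from increased AK signal.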
AF4-AF9 inh = inhibitors of AF4 peptide binding to AF9, primary screen, biochemical, AlphaScreen, biotin-AF4 peptide, FLAG-AF9, single point. Protein AF-9 (Homo sapiens), P42568. inhibition, % at 10 µM. hit rate 0.47% among 350,000;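 active = every replicate reaching a set inhibition limit, whatever the replicate mean, cut at about 25% in these data; inconclusive = mean inhibition reaches that limit but some replicates miss it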;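 also: 0% = plate neutral control median and 100% = total signal loss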
Numbers without * were called inactive; ? = inconclusive; nt = no result given. An excerpt weighted towards active compounds, which were near 3.2% of everything screened.

SMILES	DENV2 CPE rescue	PfHsp90 set2	S100A4 MyoIIA	rRNA inh HTS	Cneo AK release	AF4-AF9 inh
CCCNC(=O)N1CC2(CN(Cc3cccc(OC)c3)C2)c2c([nH]c3cc(OC)ccc23)[C@@H]1CO	?	nt	9	-3	nt	32*
CCn1c(C)c(C)c2cc(C(=O)NCCCN3CCCCCC3)ccc21	-1	-10	-41	-6	-7	29*
O=C(C[C@@H]1CC[C@H](NC(=O)c2cccc(F)c2)[C@H](CO)O1)Nc1nccs1	?	nt	-5	-2	18	0
COc1ccc(N2CCN(C(=O)C(=O)c3c(C)n(C)c4ccccc34)CC2)cc1	-8	10	-16	17	-5	0
CCOP(=O)(c1ccccc1)C(O)c1ccc([N+](=O)[O-])cc1 (stereo not drawn)	39*	3	-4	16	-1	1
CCCC#Cc1cnc2c(c1)C(=O)N([C@H](C)CO)C[C@H](C)[C@@H](CN(C)C(=O)c1ccccc1)O2	9	nt	-17	1	1	0
C=C(C)n1c(=O)n(Cc2ccccc2C)c2ccccc21	-8	-1	-3	-31*	0	0
COc1ccc2c3c(n(C)c2c1)[C@@H](CO)N(C(=O)C1CCC1)CC31CN(Cc2cccc(F)c2)C1	nt	nt	nt	-49	nt	nt
COc1cccc(C(=O)Nc2ccc3c(c2)C(=O)N(C)C[C@H](OC)[C@@H](C)CN(CC2CC2)[C@@H](C)CO3)c1	-9	nt	5	-2	-3	1
O=C(/C=C/c1ccc(Br)cc1)c1ccc(NC2=NCCCS2)cc1	2	12	7	-13	nt	-2
C[C@@H]1CN([C@@H](C)CO)S(=O)(=O)c2ccc(C#Cc3ccccc3)cc2O[C@H]1CN(C)S(C)(=O)=O	27*	nt	8	-6	-2	-1
CCOC(=O)[C@H]1[C@H]2COc3ccccc3[C@@H]2N2C(=O)[C@@H](CO)NC(=O)[C@@]12C	29*	1	1	2	4	-3
COc1ccc(NC(=O)N(C)C[C@@H]2Oc3c(NC(=O)CCCCCC(=O)Nc4ccccc4N)cccc3C(=O)N([C@@H](C)CO)C[C@@H]2C)cc1	-4	nt	-1	6	nt	1
Cc1ccccc1S(=O)(=O)N[C@H]1CC[C@H](CCNS(=O)(=O)c2cccc(F)c2)O[C@H]1CO	-2	nt	-7	-6	93*	-1
CC(C)NC(=O)N(C)C[C@@H]1Oc2ncc(C#Cc3ccc(F)cc3)cc2C(=O)N([C@@H](C)CO)C[C@H]1C	25*	nt	-10	-2	1	0
OC(CNC1CCCCCC1)COc1cccc2ccccc12 (stereo not drawn)	-3	-19	0	-6	0	4
O=C(O)c1c(-n2cccc2)sc2c1CCCC2	-2	18	-2	-44*	nt	-1
CC1(C(=O)NS(=O)(=O)c2ccccc2Cl)CCN1C(=O)c1ccco1 (stereo not drawn)	22*	nt	5	9	-2	1
C[C@H](CO)N1C[C@H](C)[C@@H](CN(C)C(=O)Nc2ccc(C(F)(F)F)cc2)OCCCC[C@H](C)Oc2ccc(NS(=O)(=O)c3ccccc3)cc2C1=O	41*	nt	-8	2	60	-6
Cc1ccc(S(=O)(=O)N(C)C[C@H]2Oc3ccc(NC(=O)c4ccncc4)cc3C(=O)N([C@H](C)CO)C[C@H]2C)cc1	42*	nt	-1	-1	-2	-2
Cc1nn(C)cc1NC(=O)C[C@@H]1CC[C@@H]2[C@@H](COc3ccc(NC(=O)NC(C)C)cc3C(=O)N2C)O1	1	nt	6	3	3	-5
C/C(=N/Nc1ccc(C(=O)O)cc1)c1ccc2c(c1)Nc1ccccc1S2	?	-5	-5	-17	nt	14
Cc1ccc(-c2csc(NC(=O)c3ccc(S(=O)(=O)N4CCc5ccccc54)cc3)n2)cc1	25*	-17	-4	4	-1	4
O=C(c1ccc2c(c1)OCO2)N1CC[C@@H]2[C@H]1c1cc(-c3ccccc3)ccc1N[C@@H]2CO	?	nt	-3	-3	2	1

Compound activity deposited in PubChem BioAssay by Broad Institute.
